Assay results from different studies.
Lines come from different studies, so protocols differ.
Medium: Caco-2

SMILES | conditions | quantity | value
CC1=C2C(=O)O[C@@H](c3ccoc3)[C@]2(C)CCC1 | 1 mg/mL, 4 h, pH 7.4 | Papp | > 10 ×10⁻⁶ cm/s
Nc1nc2c(ncn2COCCO)c(=O)[nH]1 | 10 µM, 2 h, pH 7.4 | Papp B→A | 0.756 ×10⁻⁶ cm/s
CCCCN1C(=O)[C@@H]([C@@H](O)C2CCCCC2)NC(=O)C12CCN(Cc1ccc(Oc3ccc(C(=O)O)cc3)cc1)CC2.Cl |  | Papp | 1.6 ×10⁻⁶ cm/s
O=c1c(O)c(-c2ccc(O)cc2)oc2cc(O)cc(O)c12 | 1 mg/mL, pH 7.4 | Papp | 1.17 ×10⁻⁶ cm/s
CNCc1cc(-c2ccccc2F)n(S(=O)(=O)c2cccnc2)c1 |  | Papp | 17.8 ×10⁻⁶ cm/s
CC(C)(/C=C(\C#N)C(=O)N1CCC[C@@H](n2nc(-c3ccc(Oc4ccccc4)cc3F)c3c(N)ncnc32)C1)N1CCN(C2COC2)CC1 | 1 µM | Papp | 1.7 ×10⁻⁶ cm/s
CC(C)c1cccc2c(-c3ccccc3)cc(-c3ccc(-c4ccc(C(=O)O)cc4)[nH]3)nc12 |  | Papp B→A | 1.11 ×10⁻⁶ cm/s
CCN1C(=O)N(c2c(F)c(OC)cc(OC)c2F)Cc2cnc3[nH]c(CN4CCOCC4)cc3c21 | 50 µM | Papp | 11 ×10⁻⁶ cm/s
CCn1c(=O)c2c(nc(S)n2C)n(C)c1=O | 10 µM, 2 h | Papp B→A | 7 ×10⁻⁶ cm/s
COc1cc(Cl)c(C(=O)N[C@@H](CN[C@H]2CC[C@@H](N)CC2)Cc2ccc(C#N)cc2)cc1-c1ccc(CN[C@H](C)c2ccc(C)cc2)o1 | 2 µM, 2 h, pH 7.2 | Papp B→A | 1.1 ×10⁻⁶ cm/s
O=c1c(O[C@@H]2O[C@H](CO)[C@@H](O)[C@H](O)[C@H]2O)c(-c2ccc(O)c(O)c2)oc2cc(O)cc(O)c12 | 1 mg/mL, pH 7.4 | Papp | 2.05 ×10⁻⁶ cm/s
Cn1c(S)nc2c1c(=O)n(Cc1ccccc1)c(=O)n2C | 10 µM, 2 h | Papp B→A | 30.5 ×10⁻⁶ cm/s
CCOC(=O)[C@@]12C[C@@H]1[C@@H](n1ccc3c(NC)nc(C#Cc4ccc(Cl)s4)nc31)[C@H](O)[C@@H]2O | 10 µM, 2 h, pH 7.4 | Papp B→A | 22.2 ×10⁻⁶ cm/s
CO[C@@H](C[C@H]1C(C)=CC[C@@H]2[C@]3(C)C[C@H](O[C@@H]4O[C@@H](C)[C@H](OC(=O)c5cccc(O)c5)[C@@H](O[C@@H]5O[C@H](CO)[C@@H](O)[C@H](O)[C@H]5NC(C)=O)[C@H]4O)[C@@H](O)C(C)(C)[C@H]3CC[C@]21C)[C@H](N)C(=O)O.O=C(O)C(F)(F)F | 5 µM, 1 h | Papp B→A | 0.05 ×10⁻⁶ cm/s
CC(C)NCC(O)COc1cccc2ccccc12 (stereo not shown) |  | Papp B→A | 59.3 ×10⁻⁶ cm/s
CC(C)NCC(O)COc1cccc2ccccc12 (stereo not shown) |  | Papp | 20 ×10⁻⁶ cm/s
